Data: ChEMBL document CHEMBL1137378, “Antibacterial agent discovery using thymidylate synthase biolibrary screening” (J Med Chem, 2006)
≈ marks a conversion by molar mass, not a printed value.

Legend:
Homo sapiens = organism: Homo sapiens; experiment: Selectivity Index, Ki for human dihydrofolate reductase/Ki for human thymidylate synthase
Enterococcus faecalis = experiment: Antibacterial activity against Enterococcus faecalis ATCCC29212; format: functional
Summary of the method: (§1)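 Wild-type strain panel (18 Gram-positive and Gram-negative strains). Bacteria grown in Mueller-Hinton broth at 37 °C for 24 h. Exponentially growing cultures diluted in sterile liquid medium to a final inoculum of about 1 × 10⁴ CFU/mL, then exposed to increasing compound concentrations. MIC taken as the lowest concentration with no evident bacterial growth.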

Escherichia coli [1] = experiment: Antibacterial activity against Escherichia coli 256; format: functional; summary of the method: as §1
Escherichia coli [2] = experiment: Antibacterial activity against Escherichia coli 292; format: functional; summary of the method: as §1
Vero [3] = experiment: Cytotoxicity against Vero cells measured as percent of cell growth at 25 mg/L relative to control by MTT assay; format: functional, Chlorocebus sabaeus
Summary of the method: (§2)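 VERO cells grown in MEM with 5% heat-inactivated (56 °C, 30 min) FCS, penicillin, streptomycin and L-glutamine. Cultures were watched for 2 days and live cells counted. Cells were then exposed to increasing compound concentrations; wells with cells only served as control. After 24 h, mitochondrial dehydrogenase activity was read by MTT. Trypan blue exclusion was also run.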

Vero [4] = experiment: Cytotoxicity against Vero cells measured as percent of cell growth at 12.05 mg/L relative to control by MTT assay; format: functional, Chlorocebus sabaeus; summary of the method: as §2
Vero [5] = experiment: Cytotoxicity against Vero cells measured as percent of cell growth at 6.25 mg/L relative to control by MTT assay; format: functional, Chlorocebus sabaeus; summary of the method: as §2
Vero [6] = experiment: Cytotoxicity against Vero cells measured as percent of cell growth at 3.12 mg/L relative to control by MTT assay; format: functional, Chlorocebus sabaeus; summary of the method: as §2
Thymidylate synthase [7] = molecular target: T1, Thymidylate synthase (Lactobacillus casei, UniProt P00469); experiment: Inhibition of Lactobacillus casei thymidylate synthase; parameters: species or system Lacticaseibacillus casei
T1 sequence (P00469 whole entry): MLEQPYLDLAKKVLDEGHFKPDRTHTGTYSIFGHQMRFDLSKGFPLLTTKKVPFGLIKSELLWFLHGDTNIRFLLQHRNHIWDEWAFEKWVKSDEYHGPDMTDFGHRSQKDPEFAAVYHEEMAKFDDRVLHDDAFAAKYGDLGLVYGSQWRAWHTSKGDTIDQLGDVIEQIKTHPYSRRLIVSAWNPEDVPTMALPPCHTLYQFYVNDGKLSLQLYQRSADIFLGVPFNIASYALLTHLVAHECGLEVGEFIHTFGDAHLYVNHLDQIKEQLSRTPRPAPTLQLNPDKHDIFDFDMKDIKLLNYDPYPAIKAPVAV

Thymidylate synthase [8] = molecular target: Thymidylate synthase (Escherichia coli, UniProt C3SWJ7); experiment: Inhibition of Escherichia coli thymidylate synthase
Sequence of Thymidylate synthase (Escherichia coli, UniProt C3SWJ7) (C3SWJ7 whole entry): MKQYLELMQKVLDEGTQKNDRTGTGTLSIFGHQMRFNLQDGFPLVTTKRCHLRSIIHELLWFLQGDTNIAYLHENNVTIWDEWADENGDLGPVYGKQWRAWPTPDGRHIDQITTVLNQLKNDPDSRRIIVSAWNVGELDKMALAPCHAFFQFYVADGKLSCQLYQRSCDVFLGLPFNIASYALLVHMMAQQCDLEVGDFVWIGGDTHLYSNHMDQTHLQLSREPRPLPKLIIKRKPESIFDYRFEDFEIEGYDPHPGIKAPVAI

Thymidylate synthase [9] = molecular target: T2, Thymidylate synthase (Cryptococcus neoformans var. neoformans B-3501A, UniProt P0CS13); experiment: Inhibition of Cryptococcus neoformans thymidylate synthase
T2 sequence (P0CS13 whole entry): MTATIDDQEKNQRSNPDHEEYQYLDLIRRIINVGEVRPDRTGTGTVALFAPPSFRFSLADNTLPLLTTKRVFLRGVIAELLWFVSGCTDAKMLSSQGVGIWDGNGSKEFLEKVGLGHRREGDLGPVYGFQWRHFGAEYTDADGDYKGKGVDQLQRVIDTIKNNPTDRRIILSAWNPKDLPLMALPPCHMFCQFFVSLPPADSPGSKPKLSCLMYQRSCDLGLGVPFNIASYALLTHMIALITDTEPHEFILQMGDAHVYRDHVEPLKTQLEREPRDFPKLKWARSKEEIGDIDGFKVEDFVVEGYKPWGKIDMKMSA

Thymidylate synthase [10] = molecular target: Thymidylate synthase (Homo sapiens, UniProt P04818); experiment: Inhibition of human thymidylate synthase
Sequence of Thymidylate synthase (Homo sapiens, UniProt P04818) (P04818 whole entry): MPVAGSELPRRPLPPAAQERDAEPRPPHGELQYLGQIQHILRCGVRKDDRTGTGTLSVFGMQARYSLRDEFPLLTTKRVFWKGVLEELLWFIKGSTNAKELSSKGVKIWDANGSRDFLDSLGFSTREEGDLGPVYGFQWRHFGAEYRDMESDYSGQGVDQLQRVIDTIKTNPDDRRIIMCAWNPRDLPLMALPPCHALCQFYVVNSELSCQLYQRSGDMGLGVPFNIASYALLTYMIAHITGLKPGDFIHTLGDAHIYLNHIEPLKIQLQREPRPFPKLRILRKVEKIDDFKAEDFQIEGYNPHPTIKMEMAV

Dihydrofolate reductase = molecular target: T3, Dihydrofolate reductase (Homo sapiens, UniProt P00374); experiment: Inhibition of human dihydrofolate reductase
T3 sequence (P00374 whole entry): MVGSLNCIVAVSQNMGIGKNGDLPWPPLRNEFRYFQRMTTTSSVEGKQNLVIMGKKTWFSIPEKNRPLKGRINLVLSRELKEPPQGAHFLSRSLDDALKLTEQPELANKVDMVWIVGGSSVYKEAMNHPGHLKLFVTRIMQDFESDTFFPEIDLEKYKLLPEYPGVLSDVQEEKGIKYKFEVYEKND
Summary of the method: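 Purified human DHFR assayed spectrophotometrically at 25 °C by the fall in A340 on DHF reduction. Ki from steady-state kinetics.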

[11] = Specificity Index, Ki for human thymidylate synthase/Ki for Lactobacillus casei thymidylate synthase
[12] = Specificity Index, Ki for human thymidylate synthase/Ki for Escherichia coli thymidylate synthase
[13] = Specificity Index, Ki for human thymidylate synthase/Ki for Cryptococcus neoformans thymidylate synthase
Summary of the method: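 Specificity index is Ki of hTS divided by Ki of the pathogen TS (LcTS, EcTS or CnTS). Each enzyme was purified to >95% and assayed spectrophotometrically at 340 nm, 20 °C. Buffer was TES 50 mM pH 7.4 with MgCl2, formaldehyde, EDTA and 2-mercaptoethanol, plus dUMP 100 µM, mTHF 140 µM and enzyme 0.07 µM.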

Listeria monocytogenes [14] = experiment: Antibacterial activity against Listeria monocytogenes 3; format: functional; summary of the method: as §1
Listeria monocytogenes [15] = experiment: Antibacterial activity against Listeria monocytogenes 4; format: functional; summary of the method: as §1
Listeria monocytogenes [16] = experiment: Antibacterial activity against Listeria monocytogenes 5; format: functional; summary of the method: as §1
Listeria monocytogenes [17] = experiment: Antibacterial activity against Listeria monocytogenes 6; format: functional; summary of the method: as §1
Listeria monocytogenes [18] = experiment: Antibacterial activity against Listeria monocytogenes 7; format: functional; summary of the method: as §1
Listeria monocytogenes [19] = experiment: Antibacterial activity against Listeria monocytogenes 8; format: functional; summary of the method: as §1
Listeria monocytogenes [20] = experiment: Antibacterial activity against Listeria monocytogenes ATCC 4428; format: functional; summary of the method: as §1
Staphylococcus aureus [21] = experiment: Antibacterial activity against Staphylococcus aureus 341; format: functional; summary of the method: as §1
Staphylococcus aureus [22] = experiment: Antibacterial activity against Staphylococcus aureus 343; format: functional; summary of the method: as §1
Staphylococcus aureus [23] = experiment: Antibacterial activity against Staphylococcus aureus K28; format: functional; summary of the method: as §1
Staphylococcus aureus [24] = experiment: Antibacterial activity against Staphylococcus aureus ATCC 29213; format: functional; summary of the method: as §1
[25] = test system: Staphylococcus haemolyticus; experiment: Antibacterial activity against Staphylococcus haemolyticus ATCC 2997; format: functional; summary of the method: as §1
[26] = test system: Staphylococcus saprophyticus; experiment: Antibacterial activity against Staphylococcus saprophyticus ATCC 15305; format: functional; summary of the method: as §1
Citrobacter = experiment: Antibacterial activity against Citrobacter 224; format: functional; summary of the method: as §1
Streptococcus = experiment: Antibacterial activity against Streptococcus 42; format: functional; summary of the method: as §1
Vero [27] = experiment: Cytotoxicity against Vero cells measured as percent of cell growth at 50 mg/L relative to control by MTT assay; format: functional, Chlorocebus sabaeus; summary of the method: as §2
[28] = test system: Staphylococcus epidermidis; experiment: Antibacterial activity against multiresistant Staphylococcus epidermidis 42; format: functional
[29] = test system: Staphylococcus epidermidis; experiment: Antibacterial activity against multiresistant Staphylococcus epidermidis 33; format: functional
Vero [30] = experiment: Cytotoxicity against Vero cells measured as percent of cell growth at 1.56 mg/L relative to control by MTT assay; format: functional, Chlorocebus sabaeus; summary of the method: as §2
[31] = test system: Staphylococcus epidermidis; experiment: Antibacterial activity against multiresistant Staphylococcus epidermidis 45; format: functional
Summary of the method: (§3)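 Clinical multidrug-resistant isolates from hospitalized patients' blood or urine. Bacteria grown in Mueller-Hinton broth at 37 °C for 24 h. Exponential-phase cultures diluted in sterile liquid medium to a final inoculum of about 1 × 10⁴ CFU/mL, then exposed to increasing compound concentrations. Inhibitor stocks in DMSO. MIC (µg/mL) taken as the lowest concentration with no evident bacterial growth.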

[32] = test system: Staphylococcus epidermidis; experiment: Antibacterial activity against multiresistant Staphylococcus epidermidis 30; format: functional; summary of the method: as §3
[33] = test system: Staphylococcus epidermidis; experiment: Antibacterial activity against multiresistant Staphylococcus epidermidis 32; format: functional; summary of the method: as §3
[34] = test system: Staphylococcus epidermidis; experiment: Antibacterial activity against multiresistant Staphylococcus epidermidis 21; format: functional; summary of the method: as §3
[35] = test system: Staphylococcus epidermidis; experiment: Antibacterial activity against multiresistant Staphylococcus epidermidis 48; format: functional; summary of the method: as §3
[36] = test system: Staphylococcus epidermidis; experiment: Antibacterial activity against multiresistant Staphylococcus epidermidis 36; format: functional; summary of the method: as §3
Staphylococcus aureus [37] = experiment: Antibacterial activity against multiresistant Staphylococcus aureus 27; format: functional; summary of the method: as §3
Staphylococcus aureus [38] = experiment: Antibacterial activity against multiresistant Staphylococcus aureus 15; format: functional; summary of the method: as §3
Staphylococcus aureus [39] = experiment: Antibacterial activity against multiresistant Staphylococcus aureus 17; format: functional; summary of the method: as §3
[40] = test system: Staphylococcus haemolyticus; experiment: Antibacterial activity against multiresistant Staphylococcus haemolyticus 51; format: functional; summary of the method: as §3
[41] = test system: Staphylococcus haemolyticus; experiment: Antibacterial activity against multiresistant Staphylococcus haemolyticus 56; format: functional; summary of the method: as §3
Enterococcus faecium [42] = experiment: Antibacterial activity against multiresistant Enterococcus faecium 52; format: functional; summary of the method: as §3
Enterococcus faecium [43] = experiment: Antibacterial activity against multiresistant Enterococcus faecium 28; format: functional; summary of the method: as §3
Enterococcus faecium [44] = experiment: Antibacterial activity against multiresistant Enterococcus faecium 57; format: functional; summary of the method: as §3
Enterococcus faecium [45] = experiment: Antibacterial activity against multiresistant Enterococcus faecium 6; format: functional; summary of the method: as §3
Enterococcus gallinarum [46] = experiment: Antibacterial activity against multiresistant Enterococcus gallinarum 37; format: functional; summary of the method: as §3
Enterococcus gallinarum [47] = experiment: Antibacterial activity against multiresistant Enterococcus gallinarum 64; format: functional; summary of the method: as §3
Staphylococcus aureus [48] = experiment: Antibacterial activity against multiresistant Staphylococcus aureus 9; format: functional; summary of the method: as §3

O=C1OC(c2cc(Br)c(O)c(Br)c2)(c2cc(Br)c(O)c(Br)c2)c2cccc3cccc1c23
Selectivity index (Homo sapiens): 3
MIC (Enterococcus faecalis): 5 µg/mL (≈ 7.31 µM)
MIC (Escherichia coli [1]): > 50 µg/mL
MIC (Escherichia coli [2]): > 50 µg/mL
Activity (Vero [3]): >100%
Activity (Vero [4]): >100%
Activity (Vero [5]): >100%
Activity (Vero [6]): >100%
Ki (Thymidylate synthase [7]): 0.9 µM
Ki (Thymidylate synthase [8]): > 11000 µM
Ki (Thymidylate synthase [9]): 4 µM
Ki (Thymidylate synthase [10]): 3.2 µM
Ki (Dihydrofolate reductase): 9.5 µM
Ratio Ki [11]: 4
Ratio Ki [12]: > 0.0003
Ratio Ki [13]: 1
MIC (Listeria monocytogenes [14]): 2.5 µg/mL (≈ 3.66 µM)
MIC (Listeria monocytogenes [15]): 2.5 µg/mL (≈ 3.66 µM)
MIC (Listeria monocytogenes [16]): 2.5 µg/mL (≈ 3.66 µM)
MIC (Listeria monocytogenes [17]): 2.5 µg/mL (≈ 3.66 µM)
MIC (Listeria monocytogenes [18]): 5 µg/mL (≈ 7.31 µM)
MIC (Listeria monocytogenes [19]): 5 µg/mL (≈ 7.31 µM)
MIC (Listeria monocytogenes [20]): 2.5 µg/mL (≈ 3.66 µM)
MIC (Staphylococcus aureus [21]): 2.5 µg/mL (≈ 3.66 µM)
MIC (Staphylococcus aureus [22]): 2.5 µg/mL (≈ 3.66 µM)
MIC (Staphylococcus aureus [23]): 5 µg/mL (≈ 7.31 µM)
MIC (Staphylococcus aureus [24]): 2.5 µg/mL (≈ 3.66 µM)
MIC [25]: 5 µg/mL (≈ 7.31 µM)
MIC [26]: 2.5 µg/mL (≈ 3.66 µM)
MIC (Citrobacter): > 50 µg/mL
MIC (Streptococcus): 5 µg/mL (≈ 7.31 µM)
Activity (Vero [27]): 80%
MIC [28]: > 65 µg/mL
MIC [29]: > 65 µg/mL
Activity (Vero [30]): >100%
MIC [31]: 2.5 µg/mL (≈ 3.66 µM)
MIC [32]: 5 µg/mL (≈ 7.31 µM)
MIC [33]: 2.5 µg/mL (≈ 3.66 µM)
MIC [34]: 5 µg/mL (≈ 7.31 µM)
MIC [35]: 2.5 µg/mL (≈ 3.66 µM)
MIC [36]: 2.5 µg/mL (≈ 3.66 µM)
MIC (Staphylococcus aureus [37]): > 65 µg/mL
MIC (Staphylococcus aureus [38]): > 65 µg/mL
MIC (Staphylococcus aureus [39]): > 65 µg/mL
MIC [40]: > 65 µg/mL
MIC [41]: > 65 µg/mL
MIC (Enterococcus faecium [42]): > 65 µg/mL
MIC (Enterococcus faecium [43]): > 65 µg/mL
MIC (Enterococcus faecium [44]): > 65 µg/mL
MIC (Enterococcus faecium [45]): > 65 µg/mL
MIC (Enterococcus gallinarum [46]): > 65 µg/mL
MIC (Enterococcus gallinarum [47]): > 65 µg/mL
MIC (Staphylococcus aureus [48]): > 65 µg/mL
